Results from ChEMBL document CHEMBL4610036, “Discovery of small molecule antagonists of chemokine receptor CXCR6 that arrest tumor growth in SK-HEP-1 mouse xenografts as a model of hepatocellular carcinoma” (Bioorg Med Chem Lett, 2020).
pIC50: −log10 of the molar value. Active and inactive are the calls of the source. No cut-off for these calls is given here.

What was measured:
[1] = molecular target: T1, C-X-C chemokine receptor type 6 (Homo sapiens, UniProt O00574); test: Antagonist activity at Prolink-tagged human CXCR6 receptor assessed as inhibition of CXCL16-induced beta-arrestin recruitment by DiscoveRx cell based assay
Target sequence in this assay (O00574 whole entry): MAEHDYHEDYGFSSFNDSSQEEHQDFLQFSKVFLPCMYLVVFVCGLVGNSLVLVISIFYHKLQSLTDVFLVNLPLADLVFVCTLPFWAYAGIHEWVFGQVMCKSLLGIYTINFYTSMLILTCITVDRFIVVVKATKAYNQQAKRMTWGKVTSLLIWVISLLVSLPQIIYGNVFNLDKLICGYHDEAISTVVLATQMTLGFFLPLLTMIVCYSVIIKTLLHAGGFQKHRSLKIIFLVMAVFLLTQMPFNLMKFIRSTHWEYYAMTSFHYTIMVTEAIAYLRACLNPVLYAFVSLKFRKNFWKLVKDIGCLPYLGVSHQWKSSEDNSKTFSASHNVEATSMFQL

[2] = molecular target: T1, C-X-C chemokine receptor type 6; test: Antagonist activity at Prolink-tagged human CXCR6 receptor assessed as inhibition of CXCL16-induced beta-arrestin recruitment by DiscoveRx cell based assay relative to control; parameters: concentration or dose not given beside the values
Outline: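 CXCR6 β-arrestin cells in assay media without G418/hygromycin, 800 cells/well, grown overnight at 37 °C; compounds added acoustically (DMSO ≤0.3%), then 20 nM CXCL16 (final) for 90 min at 37 °C. PathHunter luminescence read. Normalized between CXCL16-alone and no-ligand wells; four-parameter fit with Hill slope fixed at 1; at least two runs on different days, averaged pIC50 ± SD.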
Target sequence in this assay (O00574 whole entry, looked up): as the sequence (O00574 whole entry) above

[3] = molecular target: T1, C-X-C chemokine receptor type 6; test: Antagonist activity at Prolink-tagged human CXCR6 receptor assessed as inhibition of forskolin-induced cAMP accumulation by DiscoveRx cell based assay; format: functional
Outline: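 Lance Ultra TR-FRET cAMP assay in CXCR6 β-arrestin cells, 500 cells/well in OptiMEM/2% FBS, grown overnight. Compound added, then forskolin (2.5 mM stock) in HBSS/HEPES/BSA/RO-20-1724 with or without 20 nM CXCL16, 30 min at room temperature. Eu-cAMP tracer and ULight anti-cAMP antibody added, read after 30 min. Curve fit with Hill slope 1; ≥2 independent runs.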
Target sequence in this assay (O00574 whole entry): as above

[4] = molecular target: T1, C-X-C chemokine receptor type 6; test: Antagonist activity at Prolink-tagged human CXCR6 receptor assessed as inhibition of forskolin-induced cAMP accumulation by DiscoveRx cell based assay relative to control; format: functional; parameters: concentration or dose not given beside the values
Outline: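 CXCR6 β-arrestin cells in OptiMEM with 2% FBS, 500 cells/well, grown overnight; compounds added, then forskolin with 20 nM CXCL16 (stock concentrations) in HBSS/HEPES/BSA with RO-20-1724, 30 min at room temperature. cAMP read by LANCE Ultra TR-FRET after a further 30 min. Hill slope fixed at 1; at least two runs on different days, averaged pIC50 ± SD.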
Target sequence in this assay (O00574 whole entry, looked up): as the sequence (O00574 whole entry) above

[5] = molecular target: T1, C-X-C chemokine receptor type 6; test: Inhibition of CXCR6-mediated cell invasion in human SKHEP1 cells after 72 hrs by transwell assay; format: cell-based; conditions: SK-HEP1
Outline: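 SK-HEP-1 cells, 100k/well in 0.2% FBS, seeded in upper chamber of a chemotaxis plate coated with matrigel (250 μg/ml). CXCL16 (0.6 μg/ml) in lower chamber; compound in both chambers. Kept at 37 °C, 5% CO2 and imaged hourly in IncuCyte. Migration quantified as confluence from phase-contrast images.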
Target sequence in this assay (O00574 whole entry, looked up): as the sequence (O00574 whole entry) above

[6] = molecular target: T2, C-C chemokine receptor type 6 (Homo sapiens, UniProt P51684); test: Antagonist activity at human CCR6
T2 sequence (P51684 whole entry): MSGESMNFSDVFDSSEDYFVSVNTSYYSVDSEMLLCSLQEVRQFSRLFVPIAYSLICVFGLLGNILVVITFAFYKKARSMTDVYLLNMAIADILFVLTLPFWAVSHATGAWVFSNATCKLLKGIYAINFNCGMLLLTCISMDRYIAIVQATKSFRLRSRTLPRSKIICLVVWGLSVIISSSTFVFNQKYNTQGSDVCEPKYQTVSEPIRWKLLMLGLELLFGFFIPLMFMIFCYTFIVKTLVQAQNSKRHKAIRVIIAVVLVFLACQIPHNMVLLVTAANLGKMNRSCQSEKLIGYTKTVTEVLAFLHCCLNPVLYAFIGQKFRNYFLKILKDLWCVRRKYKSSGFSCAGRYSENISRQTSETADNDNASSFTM

[7] = molecular target: T3, C-X-C chemokine receptor type 5 (Homo sapiens, UniProt P32302); test: Antagonist activity at human CXCR5
T3 sequence (P32302 whole entry): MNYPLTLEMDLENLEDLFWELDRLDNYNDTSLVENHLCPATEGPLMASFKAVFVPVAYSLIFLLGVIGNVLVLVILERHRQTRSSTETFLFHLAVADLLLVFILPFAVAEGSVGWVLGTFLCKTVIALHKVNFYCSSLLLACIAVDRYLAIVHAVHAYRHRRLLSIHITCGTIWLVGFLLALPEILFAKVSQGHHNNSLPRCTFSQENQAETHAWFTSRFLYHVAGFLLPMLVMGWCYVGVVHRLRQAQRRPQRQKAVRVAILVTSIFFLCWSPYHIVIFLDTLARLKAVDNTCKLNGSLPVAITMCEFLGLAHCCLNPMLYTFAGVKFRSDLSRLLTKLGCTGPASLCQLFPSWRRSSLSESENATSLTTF

[8] = molecular target: C-X-C chemokine receptor type 4 (Homo sapiens, UniProt P61073); test: Antagonist activity at human CXCR4
[9] = molecular target: T4, C-X-C chemokine receptor type 6 (Mus musculus, UniProt Q9EQ16); test: Antagonist activity at mouse CXCR6 by DiscoveRx cell based beta-arrestin assay
T4 sequence (Q9EQ16 whole entry): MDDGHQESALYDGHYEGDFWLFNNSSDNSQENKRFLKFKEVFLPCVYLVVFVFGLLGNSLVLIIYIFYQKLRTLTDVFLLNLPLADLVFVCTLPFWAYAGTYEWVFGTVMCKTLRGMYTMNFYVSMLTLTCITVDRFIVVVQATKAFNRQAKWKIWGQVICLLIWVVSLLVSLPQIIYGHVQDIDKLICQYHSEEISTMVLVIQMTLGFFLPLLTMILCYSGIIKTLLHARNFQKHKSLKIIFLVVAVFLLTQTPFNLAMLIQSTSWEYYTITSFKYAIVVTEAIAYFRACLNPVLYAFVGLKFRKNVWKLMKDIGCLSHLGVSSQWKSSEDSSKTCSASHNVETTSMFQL

Sequence of C-X-C chemokine receptor type 4 (P61073 whole entry): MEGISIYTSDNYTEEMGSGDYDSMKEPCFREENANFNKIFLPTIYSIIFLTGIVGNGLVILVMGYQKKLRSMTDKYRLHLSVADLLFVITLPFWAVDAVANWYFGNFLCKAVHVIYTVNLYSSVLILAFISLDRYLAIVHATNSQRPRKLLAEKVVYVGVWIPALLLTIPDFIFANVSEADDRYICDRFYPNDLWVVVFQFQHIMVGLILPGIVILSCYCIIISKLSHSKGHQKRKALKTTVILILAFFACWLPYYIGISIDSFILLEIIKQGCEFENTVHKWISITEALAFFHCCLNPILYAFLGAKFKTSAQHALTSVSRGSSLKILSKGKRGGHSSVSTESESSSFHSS

O=C(CN1[C@@H]2CCC[C@H]1C[C@H](NC(=O)c1ccccc1)C2)Nc1ccccc1
pIC50 [1]: < 4.40
inhibition [2]: inactive
pIC50 [3]: < 4.10
inhibition [4]: inactive
inhibition [5]: inactive

COc1cc(C(=O)N[C@@H]2C[C@H]3CCC[C@@H](C2)N3Cc2nc3c(Cl)cccc3s2)cc(OC)c1OC
pIC50 [1]: 6.89
inhibition ([2]; concentration not given here): 103%
pIC50 [3]: 6.05
inhibition ([4]; concentration not given here): 95%
inhibition [5]: Active

COc1cc(C(=O)N[C@@H]2C[C@H]3CCC[C@@H](C2)N3CC(=O)Nc2ccc(Cl)c(Cl)c2)cc(OC)c1OC
pIC50 [1]: 6.46
inhibition ([2]; concentration not given here): 103%
pIC50 [3]: 5.74
inhibition ([4]; concentration not given here): 101%

COc1cc(C(=O)N[C@@H]2C[C@H]3CCC[C@@H](C2)N3CC(=O)Nc2cc(C)ccc2C)cc(OC)c1OC
pIC50 [1]: 6.21
inhibition ([2]; concentration not given here): 105%
pIC50 [3]: 4.78
inhibition ([4]; concentration not given here): 108%

COc1cc(C(=O)N[C@@H]2C[C@H]3CCC[C@@H](C2)N3Cc2nc3cc(Cl)ccc3s2)cc(OC)c1OC
pIC50 [1]: 6.77
inhibition ([2]; concentration not given here): 100%
pIC50 [3]: 5.49
inhibition ([4]; concentration not given here): 90%

COc1cc(C(=O)N[C@@H]2C[C@H]3CCC[C@@H](C2)N3CC(=O)Nc2ccc(Cl)cc2Cl)cc(OC)c1OC
pIC50 [1]: 6.80
inhibition ([2]; concentration not given here): 105%
pIC50 [3]: 6.05
inhibition ([4]; concentration not given here): 105%

COc1cc(C(=O)N[C@@H]2C[C@H]3CCC[C@@H](C2)N3Cc2ccc3ccccc3n2)cc(OC)c1OC
pIC50 [1]: 5.17
inhibition ([2]; concentration not given here): 88%
pIC50 [3]: 4.39
inhibition ([4]; concentration not given here): 88%

COc1cc(C(=O)N[C@@H]2C[C@H]3CCC[C@@H](C2)N3CC(=O)Nc2ccccc2Cl)cc(OC)c1OC
pIC50 [1]: 6.85
inhibition ([2]; concentration not given here): 100%
pIC50 [3]: 5.85
inhibition ([4]; concentration not given here): 102%
pIC50 [6]: < 4.10
pIC50 [7]: < 4.10
pIC50 [8]: < 4.10
pIC50 [9]: 4.74

COc1cc(C(=O)N[C@@H]2C[C@H]3CCC[C@@H](C2)N3CC(=O)Nc2c(Cl)cccc2Cl)cc(OC)c1OC
pIC50 [1]: 4.42
inhibition ([2]; concentration not given here): 57%
pIC50 [3]: < 4.40
inhibition [4]: inactive

COc1cc(C(=O)N[C@@H]2C[C@H]3CCC[C@@H](C2)N3Cc2nc3c(OC)cccc3s2)cc(OC)c1OC
pIC50 [1]: 5.51
inhibition ([2]; concentration not given here): 86%
pIC50 [3]: < 4.30
inhibition [4]: inactive

COc1cccc(NC(=O)CN2[C@@H]3CCC[C@H]2C[C@H](NC(=O)c2cc(OC)c(OC)c(OC)c2)C3)c1
pIC50 [1]: 5.24
inhibition ([2]; concentration not given here): 96%
pIC50 [3]: 4.29
inhibition ([4]; concentration not given here): 93%

COc1cccc(CN2[C@@H]3CCC[C@H]2C[C@H](NC(=O)c2cc(OC)c(OC)c(OC)c2)C3)c1
pIC50 [1]: < 4.30
inhibition [2]: inactive
pIC50 [3]: < 4.30
inhibition [4]: inactive

COc1ccc(NC(=O)CN2[C@@H]3CCC[C@H]2C[C@H](NC(=O)c2cc(OC)c(OC)c(OC)c2)C3)cc1
pIC50 [1]: 4.72
inhibition ([2]; concentration not given here): 76%
pIC50 [3]: < 4.40
inhibition [4]: inactive

COc1cc(OC)cc(C(=O)N[C@@H]2C[C@H]3CCC[C@@H](C2)N3CC(=O)Nc2ccc(Cl)cc2)c1
pIC50 [1]: < 4.40
inhibition [2]: inactive
pIC50 [3]: < 4.40
inhibition [4]: inactive

COc1cc(C(=O)N[C@@H]2C[C@H]3CCC[C@@H](C2)N3Cc2cccc(Cl)c2)cc(OC)c1OC
pIC50 [1]: 5.02
inhibition ([2]; concentration not given here): 97%
pIC50 [3]: 4.83
inhibition ([4]; concentration not given here): 100%

COc1cc(C(=O)N[C@@H]2C[C@H]3CCC[C@@H](C2)N3CC(=O)Nc2cccc(C)c2)cc(OC)c1OC
pIC50 [1]: 5.74
inhibition ([2]; concentration not given here): 102%
pIC50 [3]: 4.75
inhibition ([4]; concentration not given here): 92%

COc1cc(C(=O)N[C@@H]2C[C@H]3CCC[C@@H](C2)N3CC(=O)Nc2ccccc2F)cc(OC)c1OC
pIC50 [1]: 6.21
inhibition ([2]; concentration not given here): 103%
pIC50 [3]: 5.19
inhibition ([4]; concentration not given here): 99%

COc1cc(C(=O)N[C@@H]2C[C@H]3CCC[C@@H](C2)N3Cc2ccccc2Cl)cc(OC)c1OC
pIC50 [1]: 5.17
inhibition ([2]; concentration not given here): 99%
pIC50 [3]: 4.94
inhibition ([4]; concentration not given here): 101%

COc1cc(C(=O)N[C@H]2C[C@H]3CCC[C@@H](C2)N3CC(=O)Nc2ccccc2)cc(OC)c1OC
pIC50 [1]: < 4.40
inhibition [2]: inactive
pIC50 [3]: 4.39
inhibition ([4]; concentration not given here): 70%

COc1cc(C(=O)N[C@@H]2C[C@H]3CCC[C@@H](C2)N3CCc2nc3ccccc3s2)cc(OC)c1OC
pIC50 [1]: < 4.30
inhibition [2]: inactive
pIC50 [3]: < 4.30
inhibition [4]: inactive
